Consider two compounds from ChEMBL document CHEMBL1127349, “6,7,8,9-Tetrahydro-N,N-di-n-propyl-3H-benzindol-8-amines. Derivatives as potent and orally active serotonin 5-HT1A receptor agonists” (J Med Chem, 1994).

Calls of active or inactive are those of the source. The rule behind the calls is not given here.

The species named for data set [1] is Rattus norvegicus. The data set is described as follows: Log concentration to inhibit DOPA accumulation was determined in rat limbic system. The format is functional. The method, boiled down: (§1)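 Reserpine-pretreated (5 mg/kg sc, 18 h) male Sprague-Dawley rats, 200–300 g; compounds in saline given sc. DOPA and 5-HTP in limbic system, striatum and hemispheres measured by HPLC with electrochemical detection. Dose–response curves of 4–6 doses (n = 4) per area, fitted to variable-slope sigmoid on log data to give ED50.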

The species named for data set [2] is Rattus norvegicus. The data set is described as follows: The concentration yielding a half maximal decrease of the 5-HTP was determined in rat brain hemispheres. Format: functional. The method, boiled down:
as §1

Another data set has as its target D(2) dopamine receptor (Rattus norvegicus, UniProt P61169). Put plainly: Displacement of the radioligand [3H]spiperone from D2 receptor. The method, boiled down: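 Rat striatal membranes in 50 mM potassium phosphate buffer, incubated with 0.5 nM [3H]spiperone (3 mg tissue) 10 min at 37 °C. Nonspecific binding defined with 10 μM 6,7-ADTN. IC50 converted to Ki by Cheng–Prusoff; 3–7 experiments, each concentration in triplicate.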

Data set [3] is filed under the species Rattus norvegicus. Put plainly: Log concentration to inhibit 5-HTP accumulation was determined in rat limbic system. The format is functional. The method, boiled down:
as §1

For data set [4], the species on record is Rattus norvegicus. The data set is described as follows: Log concentration to inhibit 5-HTP accumulation was determined in rat brain hemispheres. Format: functional. The method, boiled down:
as §1

The subject of data set [5] is Rattus norvegicus. The data set is described as follows: Ratio of the 5HTP-accumulation decrease in limbic regions after sc and po administration at 10 umol/kg. The format is functional, Limbic system. The method, boiled down: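 Ratio of ED50 for decrease of limbic 5-HTP accumulation after oral versus sc dosing in reserpine-pretreated rats; 5-HTP measured by HPLC with electrochemical detection.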

The species entered for data set [6] is Rattus norvegicus. Put plainly: Log concentration to inhibit 5-HTP accumulation was determined in rat brain striatum. Format: functional. In short, it runs like this:
as §1

Data set [7] in a line: Time taken to reach maximum concentration after administration of 10 umol/kg dose perorally. The note with it: in vivo, po. Format: ADME, organism-based. In short, it runs like this:
(§2)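 Male Sprague-Dawley rats, starved 18 h for the oral arm, dosed iv or po. Blood sampled at intervals up to 12 h. Compound measured by GC/mass spectrometry against an internal standard, with a standard curve over 2–1000 pmol/mL in blank blood. tmax read from concentration–time curves, n = 4–6.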

For data set [8], the species on record is Rattus norvegicus. The data set is described as follows: The concentration yielding a half maximal decrease of the 5-HTP was determined in rat brain striatum. The format is functional. The method, boiled down: as §1
Data set [9] can be described thus: Maximum concentration in plasma after administration of 10 umol/kg dose perorally. Format: ADME, organism-based. On the set-up: dose 10 umol/kg, route oral. Conditions: po. The method, boiled down:
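Male Sprague-Dawley rats starved 18 h, dosed orally. Blood samples over up to 12 h, drug quantified by GC/MS against internal standard (2–1000 pmol/mL standard curve). Cmax read from concentration–time curve; SEM, n = 4–6.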

Data set [10] concerns Rattus norvegicus. The data set is described as follows: The concentration yielding a half maximal decrease of the DOPA was determined in rat brain striatum; inactive at 12.5 umol/kg. The format is functional, organism-based.
A short description of data set [11]: Half life in plasma after administration of 2 umol/kg dose intravenously. The format is ADME, organism-based. The note with it: iv.
The nature of data set [12]: Area under the curve after intravenous administration at a dose of 2 umol/kg. The format is ADME. Conditions: in vivo.
In data set [13] the test system is Rattus norvegicus. Put plainly: The concentration yielding a half maximal decrease of the DOPA was determined in rat brain hemispheres; inactive at 12.5 umol/kg. Format: functional, organism-based. In short, it runs like this: as §1
Data set [14] in a line: Time taken to reach maximum concentration after administration of 2 umol/kg dose intravenously. Format: ADME, organism-based. The note with it: in vivo, iv.
The species named for data set [15] is Rattus norvegicus. The data set is described as follows: The concentration yielding a half maximal decrease of the DOPA was determined in rat limbic system. Format: functional.
Data set [16] has as its system Rattus norvegicus. Put plainly: Motor activity was measured by motility testing on injecting the compound subcutaneously into rats at the dose of 12.5 umol/kg. Format: functional. In short, it runs like this:
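Rats given reserpine 5 mg/kg sc 18 h beforehand, then test compound sc in neck (n = 4). Placed singly in photocell motility meters straight after dosing; counts recorded for 30 min, gross behaviour observed throughout. Value as counts/30 min with SEM.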

The species named for data set [17] is Rattus norvegicus. The data set is described as follows: The concentration yielding a half maximal decrease of the 5-HTP was determined in rat limbic system. Format: functional. The method, boiled down:
as §1

The nature of data set [18]: Maximum concentration in plasma after administration of 2 umol/kg dose intravenously. Conditions: iv. The format is ADME, organism-based. Details: dose 2 umol/kg, route intravenous.
Data set [19] is described as follows: Bioavailability in rat (dose 10 uM/kg). Format: ADME, organism-based. Conditions: in vivo. In short, it runs like this:
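Male Sprague-Dawley rats; oral group starved 18 h, compared with iv dosing. Blood sampled up to 12 h, levels by GC/MS. Absolute oral availability F (po/iv) from ratio of AUCs of blood concentration–time curves, po n = 5, iv n = 3.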

The species entered for data set [20] is Rattus norvegicus. Put plainly: The concentration yielding a half maximal decrease of the 5-HTP was determined in rat brain hemispheres. Format: functional.
Data set [21] deals with Rattus norvegicus. Put plainly: The concentration yielding a half maximal decrease of the DOPA was determined in rat brain hemispheres; Inactive at 12.5 umol/kg. The format is functional, organism-based. The method, boiled down:
as §1

Data set [22] is filed under the species Rattus norvegicus. The data set is described as follows: The concentration yielding a half maximal decrease of the 5-HTP was determined in rat limbic system. Format: functional.
Data set [23] can be described thus: Maximum concentration in plasma after administration of 4 umol/kg dose intravenously. The format is ADME, organism-based. On the set-up: dose 4 umol/kg, route intravenous. The note with it: iv. In short, it runs like this: (§3)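 Male Sprague-Dawley rats, iv dosing. Blood sampled at intervals up to 12 h, plasma drug levels by GC/MS with internal standard and a 2–1000 pmol/mL standard curve in blank blood. AUC from total area of concentration–time curve; iv n = 3 (table values SEM, n = 4–6).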

For data set [24], the species on record is Rattus norvegicus. Put plainly: Log concentration to inhibit DOPA accumulation was determined in rat brain striatum. Format: functional. In short, it runs like this: as §1
Data set [25] can be described thus: Time taken to reach maximum concentration after administration of 4 umol/kg dose intravenously. The format is ADME, organism-based. The note with it: in vivo, iv. In short, it runs like this: as §2
In data set [26] the test system is Rattus norvegicus. The data set is described as follows: Ratio of the 5HTP-accumulation decrease in limbic regions after sc to that of po administration at 10 umol/kg. Format: functional, Limbic system.
The species named for data set [27] is Rattus norvegicus. Put plainly: The concentration yielding a half maximal decrease of the 5-HTP was determined in rat brain striatum. The format is functional.
Data set [28] can be described thus: Half life in plasma after administration of 4 umol/kg dose intravenously. The note with it: iv. Format: ADME, organism-based. In short, it runs like this: as §3
The species named for data set [29] is Rattus norvegicus. Put plainly: The concentration yielding a half maximal decrease of the DOPA was determined in rat brain striatum. The format is functional. The method, boiled down:
as §1

The nature of data set [30]: Area under the curve after intravenous administration at a dose of 4 umol/kg. The format is ADME. Conditions: in vivo. The method, boiled down: as §3

D(2) dopamine receptor, sequence (P61169 whole entry): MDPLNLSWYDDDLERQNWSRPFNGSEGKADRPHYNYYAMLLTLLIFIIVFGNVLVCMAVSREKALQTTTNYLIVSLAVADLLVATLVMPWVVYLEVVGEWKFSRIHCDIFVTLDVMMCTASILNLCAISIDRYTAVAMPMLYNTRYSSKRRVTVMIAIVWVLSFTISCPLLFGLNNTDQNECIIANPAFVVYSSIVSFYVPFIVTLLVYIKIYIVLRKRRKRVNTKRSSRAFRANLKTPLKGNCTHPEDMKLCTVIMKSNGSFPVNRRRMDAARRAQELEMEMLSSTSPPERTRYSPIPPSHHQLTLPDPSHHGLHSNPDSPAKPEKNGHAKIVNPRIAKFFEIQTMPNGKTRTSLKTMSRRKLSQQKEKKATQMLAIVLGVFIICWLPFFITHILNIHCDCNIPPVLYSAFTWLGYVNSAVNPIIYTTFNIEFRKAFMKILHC

Consider `CCCN(CCC)[C@H]1CCc2ccc3[nH]cc(C=O)c3c2C1`, for which the pED50 in the data set listed under Rattus norvegicus [1] worked out at 5.36; in the data set listed under Rattus norvegicus [3], 6.94; in the data set filed under Rattus norvegicus [4] it was 7.49; in the data set listed under Rattus norvegicus [6] it was 8.28. Also, the ED50 in the data set filed under Rattus norvegicus [2] turned out to be 0.032 µmol/kg; in the data set on Rattus norvegicus [5], 18%; in the data set listed under Rattus norvegicus [8] it was 0.052 µmol/kg; in the data set listed under Rattus norvegicus [15], 4.33 µmol/kg; in the data set listed under Rattus norvegicus [17], 0.11 µmol/kg. Besides, affinity at D(2) dopamine receptor was put at a Ki of 3.59 µM. The Tmax (usually the time at which the peak concentration occurs) in data set [7] is 48 min; in data set [14], 2 min. Also, the Cmax (in general, the maximum level reached in the sampled fluid or tissue) in data set [9] was 606 nM; in [18], 849 nM. The ED50 entry in the data set on Rattus norvegicus [10] and in the data set with Rattus norvegicus [13] was “inactive” in each case. Further, the half-life (usually how long it takes for the measured level to halve) in data set [11] was 60 min. In data set [12], this compound had an AUC of 607 pM/kg. In the data set with Rattus norvegicus [16], the Counts/30 min came to 413. Also, the bioavailability (usually dose-corrected exposure relative to a reference, in per cent) in data set [19] came to 72%.

On to `CCCN(CCC)[C@@H]1CCc2ccc3[nH]c(C#N)cc3c2C1` [U-92,016-A], for which the pED50 in the data set listed under Rattus norvegicus [1] was determined as 5.69; in the data set listed under Rattus norvegicus [3] it was 6.67; in the data set filed under Rattus norvegicus [4] it was 6.56; in the data set filed under Rattus norvegicus [6], 7.1; in the data set listed under Rattus norvegicus [24] it was 5.47. The affinity at D(2) dopamine receptor corresponds to a Ki of 0.538 µM. In addition, the ED50 worked out at 0.28 µmol/kg in the data set listed under Rattus norvegicus [20]; 0.21 µmol/kg in the data set listed under Rattus norvegicus [22]; 55% in the data set with Rattus norvegicus [26]; 2.01 µmol/kg in the data set listed under Rattus norvegicus [15]; 0.079 µmol/kg in the data set listed under Rattus norvegicus [27]; 3.36 µmol/kg in the data set listed under Rattus norvegicus [29]. Besides, the ED50 result with Rattus norvegicus [21] is “inactive”. In addition, the Cmax in [23] was determined as 2570 nM; in [9], 1120 nM. The Tmax was 75 min in data set [7] and 4 min in data set [25]. Besides, the Activity in the data set with Rattus norvegicus [16] is on record as 194 Counts 30min-1. The half-life in data set [28] was 90 min. The same compound returned an AUC in [30] of 1817 pM/kg. Also, in data set [19], the bioavailability turned out to be 63%.
